# In ChEMBL document CHEMBL1122642, “Biomimetic approach to potential benzodiazepine receptor agonists and antagonists” (J Med Chem, 1984):
# Species on record: Rattus norvegicus
# Test: In vitro inhibition of [3H]diazepam binding to GABA-A benzodiazepine receptor of rat cerebral cortical membranes at 50 uM
# Format: cell membranes
# Details: Membrane
row,SMILES,Inhibition
1,COC(=O)C1Cc2c3n(c4ccccc24)C(=O)CCC3N1Cc1ccccc1 (configuration not stated),17%

# Target: not listed separately
# Test: In vitro binding to GABA-A benzodiazepine receptor of rat cerebral cortical membranes
# Details: not given
# Method in brief: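 Rat cerebral cortex homogenised in Tris-HCl (50 mM, pH 7.4), washed three times by centrifugation at 20000g, 4 °C, and resuspended at 0.5–0.6 mg protein/mL. Incubated with 2 nM [3H]diazepam, 30 min, 4 °C. Stopped with ice-cold buffer, GF/B filtered, scintillation counted. Nonspecific binding with 3 μM unlabelled diazepam or clonazepam. […] Mean of two experiments.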
row,SMILES,Kd
1,CN1C(=O)CN=C(c2ccccc2)c2cc(Cl)ccc21 [DIAZEPAM],5.6 µM

# Target: GABA-A receptor; anion channel
# Test: In vitro inhibition of [3H]diazepam binding to rat cerebral cortical membrane benzodiazepine receptors
# Details: not given
# Method in brief: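 Thrice-washed rat cerebral cortex membranes in 50 mM Tris-HCl pH 7.4 (0.5–0.6 mg/mL protein), incubated 30 min at 4 °C with 2 nM [3H]diazepam plus test compound. Stopped with ice-cold Tris, then GF/B filtration and scintillation counting. Nonspecific binding with 3 μM unlabeled diazepam or clonazepam.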
row,SMILES,Ki
1,COC(=O)c1cc2c3ccccc3n3c(=O)ccc(n1)c23,0.1 µM
2,O=C1CCC2c3c(c4ccccc4n31)CCN2Cc1ccccc1 (configuration not stated),11.2 µM
3,O=C(O)C1Cc2[nH]cnc2CN1 (configuration not stated),> 50 µM
4,CC(=O)OCc1cc2c3ccccc3nc-2c[nH]1,750 µM
5,O=c1ccc2nccc3c4ccccc4n1c23 [CANTHIN-6-ONE],10 µM
6,O=C(O)C1Cc2cc(O)c(O)cc2CN1 (configuration not stated),> 50 µM
7,COC(=O)c1cc2[nH]cnc2c(-c2ccccc2)n1,10 µM
8,CCOC(=O)c1cc2c(cn1)[nH]c1ccccc12,0.001 µM
9,COC(=O)C1Cc2cc(OC)c(OC)cc2CN1 (configuration not stated),32 µM
10,CC(=O)c1cc2c3ccccc3nc-2c[nH]1,0.058 µM
11,NC(=O)c1cc2c3ccccc3nc-2c[nH]1,0.068 µM
12,COC(=O)c1cc2cc(OC)c(OC)cc2cn1,10 µM
13,COC(=O)C1Cc2[nH]cnc2C(c2c(CO)cnc(C)c2O)N1 (configuration not stated),> 50 µM
14,Cc1ncc(CO)c(C2NCCc3ncn(C)c32)c1O (configuration not stated),> 50 µM
15,O=C(O)C1Cc2[nH]cnc2C(c2ccccc2)N1 (cis isomer),> 50 µM
16,OCc1cc2c3ccccc3nc-2c[nH]1,1.47 µM
17,COC(=O)C1Cc2[nH]cnc2C(c2ccccc2)N1 (trans isomer),> 50 µM
18,COC(=O)c1cc2[nH]cnc2cn1,> 50 µM
19,COC(=O)c1cc2c(cn1)[nH]c1ccccc12 [BETA-CCM],0.001 µM
20,COC(=O)C1Cc2ccccc2CN1 (configuration not stated),> 50 µM
